This is an account of results in ChEMBL document CHEMBL1131450, “Synthesis and antitumor evaluation of 2,5-disubstituted-indazolo[4, 3-gh]isoquinolin-6(2H)-ones (9-aza-anthrapyrazoles)” (J Med Chem, 1998).

Assay [1] concerns LoVo. In words: In vitro cytotoxicity on human colon adenocarcinoma (LoVo ) tumor cell line. In kind it is functional, cell-based.
Assay [2] has as its system MX1. In words: In vivo antitumor activity was measured on MX-1 human mammary carcinoma cells. TWI%=tumor weight inhibition. Optimal dose 24 mg/kg/day. The class given is functional.
For assay [3], the system named is P388. In kind it is functional, Mus musculus.
In assay [4] the test system is LoVo. In words: Resistance index measured as the ratio of IC50 of LoVo/Dx cell line to that of LoVo cell line. In kind it is functional, Homo sapiens.
In assay [5] the test system is LoVo/Dx (Homo sapiens). The assay can be described thus: cells.
Assay [6] concerns MX1. In words: In vivo antitumor activity was measured on MX-1 human mammary carcinoma cells. TWI%=tumor weight inhibition. Maximum tested dose 90 mg/kg/day. In kind it is functional.
The subject of assay [7] is P388. In words: In vivo antitumor activity was measured on systemic P388 murine leukemia cells. Maximum tested dose 40 mg/kg/day. In kind it is functional, Mus musculus. In outline: (§1)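 CD2F1 male mice given 10⁶ P388 leukemia cells iv (day 0); drug given iv on days 1, 4 and 7. Survival expressed as T/C% = median survival time of treated / median survival of controls × 100, reported at optimal dose (mg/kg/day) or maximum tested dose.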

For assay [8], the system named is P388. In words: In vivo antitumor activity was measured on systemic P388 murine leukemia cells. Optimal dose 4 mg/kg/day. In kind it is functional, Mus musculus. In outline:
as §1

For assay [9], the system named is MX1. In words: In vivo antitumor activity was measured on MX-1 human mammary carcinoma cells. TWI%=tumor weight inhibition. Optimal dose 9 mg/kg/day. In kind it is functional.
Assay [10] deals with MX1. The assay can be described thus: In vivo antitumor activity was measured on MX-1 human mammary carcinoma cells. TWI%=tumor weight inhibition. Optimal dose 1.3 mg/kg/day. In kind it is functional.
Assay [11] has as its system P388. The assay can be described thus: In vivo antitumor activity was measured on systemic P388 murine leukemia cells. Optimal dose 13 mg/kg/day. In kind it is functional, Mus musculus. In outline: as §1
Assay [12] relates to MX1. In words: In vivo antitumor activity was measured on MX-1 human mammary carcinoma cells. TWI%=tumor weight inhibition. Optimal dose 8 mg/kg/day. The class given is functional.
Assay [13] concerns P388. In words: In vivo antitumor activity was measured on systemic P388 murine leukemia cells. Toxic deaths observed at dose 18 mg/kg/day. The class given is functional, Mus musculus.
Assay [14] relates to MX1. The assay can be described thus: In vivo antitumor activity was measured on MX-1 human mammary carcinoma cells. TWI%=tumor weight inhibition. Optimal dose 27 mg/kg/day. The class given is functional.
In assay [15] the test system is P388. The assay can be described thus: In vivo antitumor activity was measured on systemic P388 murine leukemia cells. Optimal dose 24 mg/kg/day. The class given is functional, Mus musculus. In outline:
as §1

The subject of assay [16] is MX1. The assay can be described thus: In vivo antitumor activity was measured on MX-1 human mammary carcinoma cells. TWI%=tumor weight inhibition. Optimal dose 60 mg/kg/day. The class given is functional.
The test system of assay [17] is MX1. The assay can be described thus: In vivo antitumor activity was measured on MX-1 human mammary carcinoma cells. TWI%=tumor weight inhibition. Optimal dose 18 mg/kg/day. In kind it is functional.
The test system of assay [18] is P388. In words: In vivo antitumor activity was measured on systemic P388 murine leukemia cells. Maximum tested dose 18 mg/kg/day. In kind it is functional, Mus musculus. An outline of the steps: as §1
Assay [19] concerns MX1. The assay can be described thus: In vivo antitumor activity was measured on MX-1 human mammary carcinoma cells. TWI%=tumor weight inhibition. Optimal dose 40 mg/kg/day. The class given is functional.
For assay [20], the system named is MX1. The assay can be described thus: In vivo antitumor activity was measured on MX-1 human mammary carcinoma cells. TWI%=tumor weight inhibition. Optimal dose 120 mg/kg/day. The class given is functional.
Assay [21] concerns MX1. In words: In vivo antitumor activity was measured on MX-1 human mammary carcinoma cells. TWI%=tumor weight inhibition. Optimal dose 13 mg/kg/day. In kind it is functional.
Assay [22] has as its system P388. The assay can be described thus: In vivo antitumor activity was measured on systemic P388 murine leukemia cells. Optimal dose 7.5 mg/kg/day. The class given is functional, Mus musculus. In outline: as §1
Assay [23] relates to MX1. The assay can be described thus: Antitumor activity was measured on MX-1 human mammary carcinoma cells. TWI%=tumor weight inhibition. Optimal dose at 40 mg/kg/day. In kind it is functional.
For assay [24], the system named is P388. In words: In vivo antitumor activity was measured on systemic P388 murine leukemia cells. Optimal dose at 40 mg/kg/day. In kind it is functional, Mus musculus. An outline of the steps: as §1
Assay [25] relates to P388. The assay can be described thus: In vivo antitumor activity was measured on systemic P388 murine leukemia cells. Maximum tested dose 20 mg/kg/day. In kind it is functional, Mus musculus. An outline of the steps:
as §1

Structures are written as SMILES. Values after ≈ are worked out from the molar mass of the structure shown. A value given as a limit tells only on which side of the number the result lay.

Consider `CN(C)CCCn1nc2c3c(c(NCCN(C)C)ccc31)C(=O)c1ccncc1-2`, for which the values for the IC50 in assay [1] and in [5] were 0.24 µg/mL (≈ 0.611 µM) and 2 µg/mL (≈ 5.1 µM), respectively. The same compound had a TWI in [2] of 55%. In addition, the T/C (commonly the ratio of treated to control) in assay [3] is 270%. In addition, the RI in assay [4] stood at 8.3.
With `CN(C)CCCNc1ccc2c3c(nn2CCN(C)C)-c2cnccc2C(=O)c13`, the results for the IC50 in [1] and in assay [5] were 0.33 µg/mL (≈ 0.841 µM) and 2.13 µg/mL (≈ 5.43 µM), respectively. Moreover, in assay [6], the TWI was 141%. Moreover, the T/C in [7] was determined as 138%. In addition, the RI in assay [4] was 6.4.
Turning to `CCN(CC)CCNc1ccc2c3c(nn2CCN(C)C)-c2cnccc2C(=O)c13`, the IC50 (usually the concentration that inhibits the measured activity by half) in assay [1] came to 0.37 µg/mL (≈ 0.91 µM); in assay [5] it was 0.83 µg/mL (≈ 2.04 µM). In assay [8], the T/C is on record as 175%. Besides, the RI in assay [4] is on record as 2.2. In assay [9], the TWI stood at 35%.
Consider `CNCCNc1ccc2c3c(nn2CCN(C)C)-c2cnccc2C(=O)c13`, for which the values for the IC50 in assay [1] and in [5] were 0.03 µg/mL (≈ 0.0823 µM) and 3.78 µg/mL (≈ 10.4 µM), respectively. This compound registered a TWI in assay [10] of 68%. This compound showed a T/C in assay [11] of 262%. Further, the RI in assay [4] stood at 126.
Turning to `CN(C)CCn1nc2c3c(c(NCCCN)ccc31)C(=O)c1ccncc1-2`, the concentration for half-maximal inhibition (IC50) in assay [1] was found to be 1.65 µg/mL (≈ 4.53 µM); in assay [5], 12.5 µg/mL (≈ 34.3 µM). The compound further displayed a TWI in [12] of 73%. The T/C in assay [13] is recorded as 125%. In [4], the RI is on record as 7.6.
With `NCCn1nc2c3c(c(NCCNCCO)ccc31)C(=O)c1ccncc1-2`, the IC50 in assay [1] was 1.63 µg/mL (≈ 4.45 µM); in assay [5], above 100 µg/mL. Moreover, the TWI in assay [14] is on record as 62%. The T/C in assay [15] is listed as 194%. Further, the RI in assay [4] was above 61.
In the case of `CN(C)CCNCCNc1ccc2c3c(nn2CCN(C)C)-c2cnccc2C(=O)c13`, the IC50 in assay [1] was 3.2 µg/mL (≈ 7.59 µM); in [5] it was above 100 µg/mL. Further, the TWI in assay [16] turned out to be 25%. The same compound showed a T/C in assay [7] of 133%. Further, the RI in assay [4] is on record as above 31.
For `CN(C)CCn1nc2c3c(c(NCCN4CCNCC4)ccc31)C(=O)c1ccncc1-2`, the figures for the IC50 in [1] and in assay [5] were 4.83 µg/mL (≈ 11.5 µM) and above 100 µg/mL, respectively. The TWI in [17] worked out at 14%. This compound registered a T/C in assay [18] of 113%. For the same compound, the RI in [4] turned out to be 21.
In the case of `CN(C)CCn1nc2c3c(c(NCCO)ccc31)C(=O)c1ccncc1-2`, the figures for the IC50 in assay [1] and in [5] were 0.32 µg/mL (≈ 0.911 µM) and 13.6 µg/mL (≈ 38.7 µM), respectively. This compound had a TWI in assay [19] of 97%. The compound also came in with a T/C in [7] (in the assay text read “Maximum tested dose 12 mg/kg/day” for “Maximum tested dose 40 mg/kg/day”) of 167%. Moreover, the RI in [4] turned out to be 42.5.
For `CN(C)CCn1nc2c3c(c(NCCn4ccnc4)ccc31)C(=O)c1ccncc1-2`, the figures for the IC50 in [1] and in assay [5] were 1.1 µg/mL (≈ 2.74 µM) and above 100 µg/mL, respectively. In addition, in assay [20], the TWI came out at 70%. The T/C in assay [7] was 150%. In [4], the RI was above 91.
Regarding `NCCNc1ccc2c3c(nn2CCN)-c2cnccc2C(=O)c13`, the figures for the IC50 in assay [1] and in [5] were 0.86 µg/mL (≈ 2.67 µM) and 15.4 µg/mL (≈ 47.8 µM), respectively. In [21], the TWI came out at 70%. For the same compound, the T/C in assay [22] was found to be 194%. The RI in assay [4] is 18.
For `O=C1c2ccncc2-c2nn(CCNCCO)c3ccc(NCCNCCO)c1c23`, the IC50 in assay [1] was 4.5 µg/mL (≈ 11 µM); in assay [5] it was above 100 µg/mL. The same compound returned a TWI in assay [23] of 89%. The same compound returned a T/C in assay [24] of 165%. The RI in [4] is above 22.
Turning to `CN(C)CCn1nc2c3c(c(NCCNS(C)(=O)=O)ccc31)C(=O)c1ccncc1-2`, the IC50 in assay [1] is 4.1 µg/mL (≈ 9.57 µM); in assay [5] it was above 100 µg/mL. For the same compound, the TWI in assay [16] is 90%. For the same compound, in assay [25], the T/C is on record as 111%. Further, the RI in assay [4] is above 24.
